Data reported in ChEMBL document CHEMBL4038327, “Inhibitory Kappa B Kinase α (IKKα) Inhibitors That Recapitulate Their Selectivity in Cells against Isoform-Related Biomarkers” (J Med Chem, 2017).

Columns and labels:
[1] = biological target: T1, Inhibitor of nuclear factor kappa-B kinase subunit beta (Homo sapiens, UniProt O14920); test: Inhibition of recombinant full length human IKKbeta expressed in baculovirus infected sf9 insect cells using biotinylated IkBalpha as substrate after 60 mins by DELFIA
T1 sequence (O14920 whole entry): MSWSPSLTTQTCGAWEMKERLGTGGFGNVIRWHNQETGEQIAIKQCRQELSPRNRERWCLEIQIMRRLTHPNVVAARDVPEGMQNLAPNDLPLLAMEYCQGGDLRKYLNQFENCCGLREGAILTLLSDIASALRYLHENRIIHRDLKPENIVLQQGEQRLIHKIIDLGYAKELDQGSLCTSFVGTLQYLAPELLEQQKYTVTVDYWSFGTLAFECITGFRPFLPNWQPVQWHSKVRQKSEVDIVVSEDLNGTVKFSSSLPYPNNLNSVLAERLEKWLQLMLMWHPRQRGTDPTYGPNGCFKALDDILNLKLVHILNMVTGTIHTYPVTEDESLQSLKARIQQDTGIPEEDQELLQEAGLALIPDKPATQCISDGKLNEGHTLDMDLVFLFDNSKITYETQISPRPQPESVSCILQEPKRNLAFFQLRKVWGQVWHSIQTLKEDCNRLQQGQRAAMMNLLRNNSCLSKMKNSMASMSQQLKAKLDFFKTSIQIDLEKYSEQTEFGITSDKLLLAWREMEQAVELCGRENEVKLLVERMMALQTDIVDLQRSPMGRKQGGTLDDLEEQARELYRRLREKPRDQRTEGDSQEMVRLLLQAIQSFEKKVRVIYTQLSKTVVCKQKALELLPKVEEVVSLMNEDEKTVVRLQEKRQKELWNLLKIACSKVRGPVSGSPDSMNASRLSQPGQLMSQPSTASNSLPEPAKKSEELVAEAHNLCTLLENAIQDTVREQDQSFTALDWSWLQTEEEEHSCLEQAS
In short: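 Recombinant IKKβ (37 nM) was incubated with biotinylated IκB-α (Ser32) peptide (0.375 μM) and 40 μM ATP in Tris-HCl pH 7.5 with MgCl2, EDTA, DTT and BSA for 60 min at 30 °C. The reaction was quenched with EDTA and captured on streptavidin. Detection used anti-phospho-IκBα (Ser32/36) mAb plus Eu-anti-mouse IgG, read by time-resolved fluorescence (340/615 nm). Apparent Ki was obtained via Cheng–Prusoff, n=3.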

[2] = biological target: T2, Inhibitor of nuclear factor kappa-B kinase subunit alpha (Homo sapiens, UniProt O15111); test: (§1) Inhibition of IKKalpha in human U2OS cells assessed as decrease in FCS induced p100 phosphorylation at ser866/870 residues preincubated for 1 hr followed by FCS stimulation for 4 hrs by Western blot analysis; type: cell-based
T2 sequence (O15111 whole entry): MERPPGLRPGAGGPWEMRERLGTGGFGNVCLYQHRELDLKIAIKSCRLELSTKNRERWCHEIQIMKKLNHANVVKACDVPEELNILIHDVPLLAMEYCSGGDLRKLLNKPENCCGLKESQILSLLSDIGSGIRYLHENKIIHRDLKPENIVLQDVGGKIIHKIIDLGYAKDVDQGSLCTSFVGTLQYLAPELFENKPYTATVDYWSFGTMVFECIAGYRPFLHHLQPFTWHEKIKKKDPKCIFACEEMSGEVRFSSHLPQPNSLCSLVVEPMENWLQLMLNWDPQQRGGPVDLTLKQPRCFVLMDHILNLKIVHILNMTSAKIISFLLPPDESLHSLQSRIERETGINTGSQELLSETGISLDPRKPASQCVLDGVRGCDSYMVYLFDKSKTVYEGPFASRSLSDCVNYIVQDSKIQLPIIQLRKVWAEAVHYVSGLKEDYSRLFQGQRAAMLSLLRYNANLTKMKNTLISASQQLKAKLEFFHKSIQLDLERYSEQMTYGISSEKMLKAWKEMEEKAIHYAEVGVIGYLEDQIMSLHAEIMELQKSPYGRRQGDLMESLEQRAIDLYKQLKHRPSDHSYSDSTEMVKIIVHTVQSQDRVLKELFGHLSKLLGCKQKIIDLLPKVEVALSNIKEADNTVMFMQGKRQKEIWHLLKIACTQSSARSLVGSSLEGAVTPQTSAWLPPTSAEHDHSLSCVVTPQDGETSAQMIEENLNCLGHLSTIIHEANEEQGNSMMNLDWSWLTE
In short: (§2)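 U2OS cells were grown in McCoy's 5A medium at 37 °C under 5% CO2 and made quiescent by 24 h serum deprivation. They were then pretreated with compound before agonist stimulation in serum-free medium. Phospho-p100, IκBα levels and phospho-p65 (Ser536) were assessed by Western blot.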

[3] = biological target: T3, Inhibitor of nuclear factor kappa-B kinase subunit alpha (Homo sapiens) (UniProt O15111); test: as §1; type: cell-based; in short: as §2
T3 sequence (whole entry): T2 sequence (O15111 whole entry)

[4] = biological target: T1, Inhibitor of nuclear factor kappa-B kinase subunit beta; test: Inhibition of IKKbeta in human U2OS cells assessed as decrease in TNFalpha induced p65 phosphorylation at ser536 residues at 100 uM preincubated for 1 hr followed by TNFalpha stimulation for 30 mins by Western blot analysis; type: cell-based; conditions: 0.5 h; in short: as §2
[5] = biological target: T4, Inhibitor of nuclear factor kappa-B kinase subunit alpha (Mus musculus) (UniProt Q60680); test: Inhibition of IKKalpha in IKKbeta knockout mouse embryonic fibroblast cells harboring Adv.NF-kB.luc assessed as IL-1beta induced NF-kB transcriptional activation at 100 uM pretreated for 1 hr followed by IL-1beta stimulation for 6 hrs by luciferase reporter gene assay relative to control; set-up: scale not given: the % may be the effect or the level left
T4 sequence (whole entry): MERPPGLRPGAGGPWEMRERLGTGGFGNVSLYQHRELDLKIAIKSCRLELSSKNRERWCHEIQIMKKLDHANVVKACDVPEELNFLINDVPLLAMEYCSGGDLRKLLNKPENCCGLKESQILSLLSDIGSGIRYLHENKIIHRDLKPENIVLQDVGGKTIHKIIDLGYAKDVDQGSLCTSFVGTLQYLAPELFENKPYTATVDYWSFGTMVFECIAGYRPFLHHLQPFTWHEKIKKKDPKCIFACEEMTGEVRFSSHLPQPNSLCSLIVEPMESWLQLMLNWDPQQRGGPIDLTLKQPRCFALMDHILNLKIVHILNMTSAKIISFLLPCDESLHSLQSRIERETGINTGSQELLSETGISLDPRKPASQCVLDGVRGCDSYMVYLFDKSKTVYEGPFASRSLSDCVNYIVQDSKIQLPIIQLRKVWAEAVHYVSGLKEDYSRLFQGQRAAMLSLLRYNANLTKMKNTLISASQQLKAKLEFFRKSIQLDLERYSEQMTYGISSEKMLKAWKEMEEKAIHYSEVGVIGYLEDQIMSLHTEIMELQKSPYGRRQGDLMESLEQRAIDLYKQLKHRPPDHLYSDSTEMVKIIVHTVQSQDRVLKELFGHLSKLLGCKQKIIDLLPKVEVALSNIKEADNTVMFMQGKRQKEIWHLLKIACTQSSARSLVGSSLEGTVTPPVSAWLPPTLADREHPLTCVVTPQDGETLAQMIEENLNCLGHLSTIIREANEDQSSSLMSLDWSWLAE
In short: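 IKKβ knockout MEFs infected with Adv.NF-kB.luc (up to 300 pfu/cell, 24 h, 10% DMEM), replated and serum-starved 24 h. Pretreated 1 h with compound, then IL-1β (10 ng/mL) for 6 h. Lysis buffer contained 0.2 mM luciferin, and luminescence was read as RLU. Results are expressed as % of IL-1β + DMSO stimulation.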

[6] = biological target: T2, Inhibitor of nuclear factor kappa-B kinase subunit alpha; test: Inhibition of recombinant human N-terminal GST-tagged IKKalpha (1 to 745 residues) expressed in baculovirus expression system using biotinylated IkBalpha as substrate after 60 mins by DELFIA
[7] = biological target: T1, Inhibitor of nuclear factor kappa-B kinase subunit beta; test: Inhibition of IKKbeta in human U2OS cells assessed as TNFalpha induced IkBalpha degradation at 100 uM preincubated for 1 hr followed by TNFalpha stimulation for 30 mins by Western blot analysis; type: cell-based; conditions: 0.5 h; in short: as §2

For `N#Cc1c[nH]c2nc(N)nc(-c3ccc(CO)cc3)c12`, the Ki [1] was 2300 nM, the IC50 [2] was 13900 to 19100 nM and the inhibition [3] was “Dose-dependent effect”. The “inhibition (INH)” value [4] was “Not Active”, the Activity [5] was 18.8% and the Ki [6] was 650 nM. For the same compound, the “inhibition (INH)” value [7] was “Not Active”.
